UHRF1 MBD2 ctr: UHRF1 methyl-DNA binding inhibition; UHRF1 binding to methylated oligo, TR-FRET; inhibition, % at 4.4 µM; 0.75% of 370,000 active; AID 687016; in the data active = inhibition above about 21%;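 also: UHRF1 SRA domain binding a hemimethylated CpG hairpin DNA probe; 0% = median of test compound wells and 100% = reference inhibitor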
MBD2 inh: inhibitors of human MBD2 binding to methylated oligonucleotide | Q9UBB5 | TR-FRET | inhibition, % at 4.4 µM | 0.31% of 370,000 active | AID 686964; in the data active = inhibition above about 13%
ASAP1 GAP inh: inhibitors of human ASAP1 ArfGAP activity; Q9ULH1; ASAP1-stimulated ARF1 GTP hydrolysis, GDP FP detection; inhibition, % at 16.5 µM; 0.19% of 360,000 active; in the data active = inhibition above about 25%;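 also: 0% = vehicle with enzyme and substrate and 100% = no enzyme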
TDP2 absorb: blocks human TDP2 phosphodiesterase activity | inhibition, % at 12.8 µM | recombinant TDP2, T5PNP hydrolysis, p-nitrophenol absorbance 415 nm | O95551 | AID 720702 | 0.34% of 370,000 active;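 active = inhibition above the mean of all tested compounds plus 3 SD, set per campaign, cut at about 25% in these data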;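 also: 0% = DMSO with enzyme and 100% = buffer with substrate but no TDP2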
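Evaluation: % inhibition relative to enzyme-containing and enzyme-free wells. Material: recombinant human TDP2. Benchmarks: enzyme-free and DMSO wells. Timing: enzyme reaction with compound for 2 h at 37 °C. Compound dosing: 12.8 µM only. Measured by: p-Nitrophenol epi absorbance. Reagent: T5PNP substrate at 5 mM, a TopII-DNA adduct mimic. Replication: single well per compound.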
ARFGAP1 inh: inhibitors of rat ARFGAP1. inhibition, % at 16.5 µM. Arfgap1-stimulated ARF1 GTP hydrolysis, GDP FP detection. 0.26% of 360,000 active;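 active = inhibition above a per-plate limit, mean inhibition of low control wells plus 3 SD, cut at about 25% in these data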;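 also: 0% = DMSO wells with enzyme and 100% = wells lacking Arfgap1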
Target sequence (Q62848 1-136 limits assumed): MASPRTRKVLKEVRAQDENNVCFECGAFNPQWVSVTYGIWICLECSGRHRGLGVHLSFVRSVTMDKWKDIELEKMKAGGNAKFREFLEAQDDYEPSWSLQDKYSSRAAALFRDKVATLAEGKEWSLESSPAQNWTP
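Material – truncated rat Arfgap1 GAP domain · Buffer or medium – HEPES-based buffer, pH 7.5 · Reagent – human ARF1(Δ1-17)-GTP substrate · Dosing – 16.5 µM single point, 1.26% DMSO · Schedule – GTP hydrolysis reaction 2 h at 25 °C · Technique – GDP detection by fluorescence polarization · Benchmarks – No-Arfgap1 wells (100%) versus DMSO full-reaction wells (0%) · Repeats – single replicate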
LEDGF integ inh: blocks HIV-1 LEDGF/p75-dependent DNA integration. inhibition, % at 3.7 µM. 0.64% of 370,000 active. TR-FRET IN-LEDGF/p75 DNA integration, Eu/Cy5. AID 743269;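 active = inhibition above the screen-wide mean plus 3 SD, cut at about 13% in these data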;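 also: signal is the Cy5 over europium emission ratio at 671 and 618 nm; 0% = plate median of compound wells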
IN multimer act: activates HIV-1 integrase multimerization in LEDGF counter-screen. activation, % at 7.7 µM. TR-FRET HIV-1 integrase multimerization, biochemical. shares compounds with LEDGF integ inh. 17% of 2,000 active; in the data active = activation above about 8.9%
TR-FRET interf: optically interferes with TR-FRET readout in LEDGF counter-screen; shares compounds with LEDGF integ inh; TR-FRET optical interference counterscreen, HIV-1 IN multimerization; inhibition, % at 7.7 µM; 2,000 tested, under 10 active; AID 1053135;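 active = inhibition above the mean over all tested compounds plus 3 SD, which no compound reached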;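 also: 0% = integrase with antibodies and DMSO and 100% = antibodies without integrase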
IN-LEDGF confirm: LEDGF/p75-dependent HIV-1 integration inhibition, confirmation | TR-FRET LEDGF/p75-dependent HIV-1 integration, biochemical | 36% of 2,000 active | shares compounds with LEDGF integ inh | inhibition, % at 3.7 µM | AID 1053136; in the data active = inhibition above about 14%
The depositor's hits bear a star; · = no result given. An excerpt weighted towards active compounds, which were near 2% of everything screened.

SMILES	UHRF1 MBD2 ctr	MBD2 inh	ASAP1 GAP inh	TDP2 absorb	ARFGAP1 inh	LEDGF integ inh	IN multimer act	TR-FRET interf	IN-LEDGF confirm
O=C(c1cccc(Br)c1)N1CCCc2ccccc21	0	-4	-6	4	-1	-3	·	·	·
CC(C)C1Nc2c(O)cc(Cl)c([N+](=O)[O-])c2C2C=CCC21 (centres undefined)	-5	-5	0	3	-15	26*	1	-4	11
Cc1nn(-c2ccccc2)c2c1C(c1ccco1)C(C#N)=C(N)O2 (centres undefined)	-9	-3	4	9	5	2	·	·	·
Cc1c(C(=O)N/N=C/c2ccccc2Cl)[nH][nH]c1=O	-1	-5	·	1	·	-1	·	·	·
CCCCCCCn1c(NC(=O)CC)nc2ccccc21	-1	-1	-5	5	-16	23*	0	-1	31*
Brc1ccc(-c2nn3c(-c4ccccc4)nnc3s2)o1	-3	-6	·	-4	·	2	·	·	·
O=C(NCc1ccccc1)Nc1ccccc1C(=O)N1CCCC1	1	2	·	-5	·	-4	·	·	·
CCC(C)N(C(C)CC)S(=O)(=O)c1ccc2[nH]c(=O)oc2c1 (centres undefined)	2	7	·	-8	·	-2	·	·	·
Cn1c(SCC(=O)N2CCOCC2)nnc1-c1cnccn1	1	1	9	8	0	20*	0	0	4
O=C1c2ccccc2NC2(CCCCC2)N1N=C1CCCCC1	3	-1	3	3	3	3	·	·	·
CCN(CC)S(=O)(=O)c1ccc(N2CCOCC2)c(NC(=O)COc2ccccc2C)c1	-1	2	2	2	8	-4	·	·	·
O=C(O)c1cccc2cccc(-c3c4ccc(=O)c(O)c-4oc4c(O)c(O)ccc34)c12	92*	67*	-8	19	-27	90*	71*	-356	93*
CCCCN(C(=O)CCC(=O)OCC(=O)NCc1ccccc1)c1c(N)n(CCC)c(=O)[nH]c1=O	0	1	5	-1	20	1	·	·	·
Cc1ccccc1OCC(=O)OCC(=O)Nc1cc(C(F)(F)F)ccc1N1CCOCC1	-1	-9	-11	2	5	17*	-1	3	-6
Cc1ccnc(NC(=S)N2CCC(Nc3cccc(C(F)(F)F)c3)CC2)c1	2	-3	·	6	·	2	·	·	·
c1cn2cc(-c3ccc(CN4CCOCC4)cc3)ccc2n1	0	-4	-4	2	0	89*	1	-4	-1
NC(=O)c1ccsc1NC(=O)c1ccc(S(=O)(=O)N2CCCCC2)cc1	2	4	-4	-7	1	22*	-3	17	1
N#Cc1nc(COc2ccccc2Cl)oc1N1CCCC1	8	7	-4	4	-5	19*	1	-4	-7
Cc1cccc(C)c1NC(=O)NCCSc1snnc1C	2	2	10	3	4	15*	0	0	2
CCn1c(C)cc(/C=C2\NC(=O)N(Cc3ccccc3)C2=O)c1C	1	2	7	-11	4	17*	1	-3	-4
CCCC/C=C1/[C@H](c2ccccc2)N(C)C2=N[C@@H](c3ccccc3)CC(=O)N21	3	1	·	-2	·	-1	·	·	·
C=CCn1c(COc2ccc(Cl)cc2)nnc1SCC(=O)c1ccccc1	0	-1	·	0	·	-1	·	·	·
